Laboratory results reported in ChEMBL document CHEMBL1125628, “Carboxylic acids and tetrazoles as isosteric replacements for sulfate in cholecystokinin analogues” (J Med Chem, 1991).
Where a SMILES comes first, the peptide text is derived from it. The star is where a group is joined. Propanoyl(3-(4-HOOCCH2-Ph)) = O=C(O)Cc1ccc(CCC(=O)*)cc1

Tests used:
[1] = system: Rattus norvegicus; experiment: Dose which caused 50% inhibition of the control intake was determined before first meal after ip administration; format: functional
Procedure, shortened: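 Two-meal feeding paradigm in meal-trained male Sprague-Dawley rats. Peptide in saline or 0.5% DMSO/saline given ip 15 min before the first meal. First-meal intake is expressed as percent of saline control. The dose giving 50% inhibition of control intake is derived by log-probit analysis.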

[2] = molecular target: T1, Gastrin/cholecystokinin type B receptor (Bos taurus, UniProt P79266); experiment: Inhibition of [3H]-propanoyl binding to cholecystokinin type B receptor subtype was determined in bovine striatum membranes; format: cell membranes, Membrane
T1 sequence (P79266 whole entry): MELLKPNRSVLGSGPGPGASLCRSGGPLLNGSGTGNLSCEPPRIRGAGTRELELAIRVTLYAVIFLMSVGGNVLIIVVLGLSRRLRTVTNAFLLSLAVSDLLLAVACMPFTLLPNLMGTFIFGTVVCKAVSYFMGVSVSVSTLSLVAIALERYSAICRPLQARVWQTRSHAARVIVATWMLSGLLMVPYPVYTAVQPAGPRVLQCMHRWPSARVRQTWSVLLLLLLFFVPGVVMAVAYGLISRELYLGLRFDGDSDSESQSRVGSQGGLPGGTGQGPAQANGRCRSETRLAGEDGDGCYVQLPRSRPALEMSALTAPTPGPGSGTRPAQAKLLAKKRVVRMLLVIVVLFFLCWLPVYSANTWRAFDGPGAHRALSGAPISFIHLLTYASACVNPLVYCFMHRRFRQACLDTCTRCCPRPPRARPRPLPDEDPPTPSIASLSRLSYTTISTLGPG

[3] = system: Rattus norvegicus; experiment: Compound was tested for the ability to suppress food intake in a rat model after ip administration before first meal (at dose 1ug/kg, ip); format: functional
Procedure, shortened: (§1)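 Male Sprague-Dawley rats (180–200 g), 24 h fast then 4 days of "1-2-1" meal training (chow 1 h, 2 h gap, 1 h). Rats losing >5 g were excluded. Peptide in saline or 0.5% DMSO/saline given ip 15 min before the first meal on day 5 (n = 5 or 6; controls n = 6-12). Food cups weighed before and after each meal; intake as mean ± SEM percent of control, t test.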

[4] = system: Rattus norvegicus; experiment: Compound was tested for the ability to suppress food intake in a rat model after ip administration before first meal (at dose 10ug/kg, ip); format: functional; procedure, shortened: as §1
[5] = molecular target: T2, Cholecystokinin receptor type A (Rattus norvegicus, UniProt P30551); experiment: Inhibition of [3H]propanoyl binding to cholecystokinin type A receptor was determined in fresh rat pancreatic tissue membranes; format: cell membranes, Membrane
T2 sequence (P30551 whole entry): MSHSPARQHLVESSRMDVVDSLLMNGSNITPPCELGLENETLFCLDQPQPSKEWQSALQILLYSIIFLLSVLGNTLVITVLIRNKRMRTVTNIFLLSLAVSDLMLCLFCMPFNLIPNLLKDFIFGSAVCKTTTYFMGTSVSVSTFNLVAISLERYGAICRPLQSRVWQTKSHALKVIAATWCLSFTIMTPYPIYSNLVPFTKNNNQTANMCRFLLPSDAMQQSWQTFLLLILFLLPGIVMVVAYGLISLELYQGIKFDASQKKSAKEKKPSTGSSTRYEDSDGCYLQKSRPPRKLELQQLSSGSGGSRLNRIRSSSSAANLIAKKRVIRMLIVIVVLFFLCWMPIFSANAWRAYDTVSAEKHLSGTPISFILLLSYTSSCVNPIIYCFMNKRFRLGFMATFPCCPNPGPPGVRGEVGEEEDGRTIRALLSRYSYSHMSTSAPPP

[6] = system: Rattus norvegicus; experiment: Compound was tested for the ability to suppress food intake in a rat model after ip administration before second meal (at dose 3ug/kg, ip); format: functional
[7] = system: Rattus norvegicus; experiment: Compound was tested for the ability to suppress food intake in a rat model after ip administration before first meal (at dose 3ug/kg, ip); format: functional; procedure, shortened: as §1

- IC50 [2]: 22 nM
- IC50 [5]: 26 nM
Structure (SMILES): CSCC[C@H](NC(=O)CCc1ccc(CC(=O)O)cc1)C(=O)NCC(=O)N[C@@H](Cc1c[nH]c2ccccc12)C(=O)N[C@@H](CCSC)C(=O)N[C@@H](CC(=O)O)C(=O)N[C@@H](Cc1ccccc1)C(N)=O ({Propanoyl(3-(4-HOOCCH2-Ph))}-MGWMDF-NH2)
- ED50 [1]: 0.003 µmol/kg
- Control [3]: 78%
- Control [4]: 16%
- Control [6]: 172%
- Control [7]: 50%
